# Most compounds without a hit are left out; they make up all but 4.2% or so of the library.
# ANO1 block: TMEM16A chloride channel inhibitors, primary screen, cell-based, HTS; AID 588511, 2011; HEK293 TMEM16A/YFP iodide influx fluorescence, ionomycin; normalized B-score (activity score, 25-100; higher = stronger inhibition) at 10 µM; 310,000 compounds, 1.2% hits; Anoctamin-1 (Mus musculus), Q8BHY3;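 active = ratio plate-corrected score three or more library SD toward inhibition, starting fluorescence score within five deviations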;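 note: score derived from kinetic fluorescence span divided by baseline fluorescence per well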
# Target sequence (Q8BHY3 whole entry, looked up): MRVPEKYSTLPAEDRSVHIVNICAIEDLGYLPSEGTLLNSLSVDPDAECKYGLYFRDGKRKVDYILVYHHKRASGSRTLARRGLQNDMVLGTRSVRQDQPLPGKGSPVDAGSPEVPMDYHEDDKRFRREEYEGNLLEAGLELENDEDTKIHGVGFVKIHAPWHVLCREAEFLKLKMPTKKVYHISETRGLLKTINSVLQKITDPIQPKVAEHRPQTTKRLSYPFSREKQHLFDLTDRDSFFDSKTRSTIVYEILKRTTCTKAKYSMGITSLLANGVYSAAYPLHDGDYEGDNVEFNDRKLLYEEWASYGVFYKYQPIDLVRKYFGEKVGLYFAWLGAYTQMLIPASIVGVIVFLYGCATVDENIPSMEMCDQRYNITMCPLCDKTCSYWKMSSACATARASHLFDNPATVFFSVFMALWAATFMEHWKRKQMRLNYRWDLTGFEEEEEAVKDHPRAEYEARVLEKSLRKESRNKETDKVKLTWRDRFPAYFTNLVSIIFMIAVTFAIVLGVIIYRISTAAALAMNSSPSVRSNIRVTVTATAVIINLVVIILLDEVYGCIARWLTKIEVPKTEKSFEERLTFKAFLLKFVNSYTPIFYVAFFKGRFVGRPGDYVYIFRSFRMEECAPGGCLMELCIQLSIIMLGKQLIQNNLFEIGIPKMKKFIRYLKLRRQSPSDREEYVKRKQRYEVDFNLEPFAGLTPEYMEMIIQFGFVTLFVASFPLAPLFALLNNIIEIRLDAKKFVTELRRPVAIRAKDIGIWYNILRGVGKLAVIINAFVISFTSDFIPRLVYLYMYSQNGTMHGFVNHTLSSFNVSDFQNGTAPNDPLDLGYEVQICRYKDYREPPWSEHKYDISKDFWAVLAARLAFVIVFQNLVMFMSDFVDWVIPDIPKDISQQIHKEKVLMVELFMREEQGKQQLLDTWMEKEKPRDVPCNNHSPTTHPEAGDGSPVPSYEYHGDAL
# CHOP UPR activ: activators of apoptotic CHOP UPR arm, primary screen, cell-based, CHO-CHOP luciferase reporter, luminescence, uHTS; UPR activation; percent of tunicamycin response over DMSO baseline; activation, % at 10 µM; 330,000 compounds, 0.34% hits;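 active = at 10 µM dose, activation of 40% or more, normalized to positive control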;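 note: 100% = tunicamycin at 10 µg/mL and 0% = DMSO alone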
#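 System: CHO-CHOP luciferase reporter cell line; amount: 500 cells/well; buffer or medium: F12 medium containing 10% fetal bovine serum; incubation: 6 h compound exposure at 37 °C after overnight seeding; measured by: luciferase luminescence after 10 min with Steady-Glo reagent; evaluation: % reporter activation, DMSO baseline versus tunicamycin full activation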
# Lipid droplet: inhibitors of hepatocyte lipid droplet formation, primary screen, imaging, high-throughput imaging, BODIPY stain; 240,000 compounds, 0.4% hits; AID 1656, 2009; AML12 mouse hepatocytes, oleate lipid droplets; inhibition, % at 6.5 µM;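 active = lipid droplet intensity inhibited by at least 50%, with more than 500 cells counted; inconclusive = wells with under 300 cells, treated as cytotoxic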
#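 Test system: AML12 hepatocytes (mouse); reagent: oleate loading, 100 µM; dosing: one dose, 6.5 µM compound; incubation: overnight exposure; signal: fluorescence imaging, 20x objective, two fields per well; read-out basis: % inhibition of corrected integrated BODIPY droplet signal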
# ANO1 activ: TMEM16A chloride channel activators or potentiators, primary screen, cell-based, HTS; Anoctamin-1 (Mus musculus), Q8BHY3; HEK293 TMEM16A/YFP-H148Q/I152L, iodide quench fluorescence; active compounds read low; B-score at 10 µM; 340,000 compounds, 0.3% hits;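 active = fluorescence-ratio B-score plate-corrected deviation score at least 3 library SD below zero, with starting fluorescence score within 5 deviations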;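 note: channel opened by trigger with iodide after compound preincubation; score built on the fluorescence ratio of max minus min over baseline; more negative score means more quench and so TMEM16A activation or potentiation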
# CHOP inh: inhibitors of CHOP promoter induction, primary screen, cell-based, unfolded protein response, luciferase reporter | 220,000 compounds, 3.8% hits | CHO-K1 CHOP-promoter luciferase, tunicamycin-induced, 15-18 h | inhibition, % at 10 µM | AID 2732, 2010;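 active = compounds that reduced the stress-induced luciferase reporter signal by more than about 70% of percent inhibition, limit read from the data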;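 note: 0% = tunicamycin plus vehicle and 100% = wells without tunicamycin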
# XBP1 UPR activ: activators of adaptive XBP1 UPR arm, primary screen, cell-based, CHO-XBP1 luciferase reporter, luminescence, uHTS; 330,000 compounds, 0.33% hits; AID 463104, 2010; activation, % at 20 µM; IRE1-XBP1 UPR activation; percent of tunicamycin response, DMSO as zero;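 active = versus positive control, 20 µM dose yields 30% or more activation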;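 note: 100% = tunicamycin at 10 µg/mL and 0% = DMSO only wells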
#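 Test system: CHO-XBP1 luciferase reporter cells | Buffer or medium: Serum-containing F12 medium, 10% FBS | Schedule: 6 h compound exposure at 37 °C, 5% CO2 | Detection: Steady-Glo luciferase glow luminescence, 10 min after reagent addition | Read-out basis: Activation, % of tunicamycin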
# CHOP inh conf: retest of CHOP induction inhibitors, confirmation, cell-based; shares compounds with CHOP inh; CHO-CHOP promoter luciferase reporter, tunicamycin-induced, luminescence; inhibition, % at 10 µM; 2,100 compounds, 45% hits; AID 504437, 2011;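 active = mean of three repeat readings of reporter signal inhibition above a set limit, cut at about 70% in these data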;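 note: 0% = tunicamycin plus vehicle and 100% = wells lacking tunicamycin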
# * = called active by the depositor; i = inactive; ? = inconclusive; / = not tested or not shown.
SMILES,ANO1 block,CHOP UPR activ,Lipid droplet,ANO1 activ,CHOP inh,XBP1 UPR activ,CHOP inh conf
COc1ccc(/C=C/C(=O)NC(=S)NNC(=O)c2ccco2)cc1,i,-0.2,40.2,i,15.9,-1.2,/
Cc1nnsc1S(=O)c1ccc(Cl)cc1 (stereo not given),i,6.0,/,i,/,-8.2,/
CC(C)(C)c1ccccc1NC(=O)CN1C(=O)NC(Cc2ccccc2)C1=O (stereo not given),i,-1.2,/,i,/,-3.5,/
Cc1cc(C)n(C(C)CC(=O)Nc2ccc(-c3ccno3)cc2)n1 (stereo not given),i,1.0,-18.6,i,/,-1.9,/
Cc1ccc2nc(NC(=O)CN(C)S(=O)(=O)c3ccc(Br)s3)sc2c1,i,0.9,-7.0,i,102.0*,-1.1,24.0
O=C(NCc1ccco1)c1cccn2c(=O)c3cc4ccccc4cc3nc12,/,/,5.9,/,-54.6,/,/
CC(=O)c1cccc(OCC(O)CNCC2COc3ccccc3O2)c1 (stereo not given),i,0.6,/,i,/,-2.8,/
COc1ccc(/C=C/C(=O)NC(=S)NNC(=O)Cc2cccs2)cc1,i,4.5,8.2,i,109.9*,7.0,44.6
CCNc1nc(NCC)n2c(SCC(=O)Nc3cccc(Cl)c3)nnc2n1,i,-1.0,/,i,/,-0.3,/
Cc1ccc(/C=C(\C#N)C(=O)Nc2c(C)cccc2C)s1,i,1.0,14.6,i,10.8,-1.9,/
Cc1cc2c([nH]c3ccccc32)c2c1OC(C)(C)C=C2,i,2.6,22.7,i,98.2*,4.0,97.3*
COc1cc(-c2nc3cnccn3c2Nc2ccc(C(C)C)cc2)ccc1O,i,4.3,-16.6,i,110.0*,21.3,27.6
C[C@@H]1CC=C[C@H]2[C@H]1C(=O)N(Cc1ccccc1)[C@H]2c1ccc2ccccc2c1Br,/,21.6,-13.6,i,98.2*,2.7,59.0
Cc1ccc(C)c(NC(=S)NC(NC(=O)Cc2ccccc2)C(Cl)(Cl)Cl)c1 (stereo not given),i,0.6,3.5,i,103.1*,-3.2,25.4
CC(C)(C)c1ccc(OCC(=O)N/N=C/c2ccc(N3CCOCC3)cc2)cc1,i,2.0,24.9,i,104.7*,-3.3,64.9
CC1=C(C(=O)Nc2cccc(F)c2)C(c2ccsc2)C2=C(CC(C)(C)CC2=O)N1 (stereo not given),i,0.4,?,i,-19.3,4.1,/
CC(C)CCN(C(=O)c1csnn1)C(C(=O)NC1CCCCC1)c1ccc(F)cc1 (stereo not given),i,-0.2,3.2,i,/,-2.5,/
Cc1ccc(NC(=O)c2ccc(C#CC3(O)CCCCC3)cc2)cc1C,i,5.2,-0.5,i,100.9*,3.9,105.7*
CCOC(=O)C1=C(O)C(=O)NC(c2ccccc2)=C(OC2CCCCC2)C1,i,-0.4,-18.4,i,36.7,0.4,/
Cc1ccc(C2CN(C)C3(C(=O)Nc4ccccc43)C23COc2ccccc2C3=O)cc1 (stereo not given),i,-2.5,/,i,106.8*,1.2,88.1*
CCn1c(=O)c(C(=O)CN2CCCc3ccccc32)c(N)n(Cc2ccccc2)c1=O,i,3.9,/,i,97.5*,-0.1,12.9
Oc1ccc(Cl)cc1-c1cc(-c2cccc(Br)c2)n[nH]1,i,2.4,-1.7,i,100.7*,6.4,-48.3
COC(=O)c1c(NC2=NS(=O)(=O)c3ccccc32)sc2c1CCC(C(C)(C)C)C2 (stereo not given),/,/,/,i,/,/,/
CC1CCc2c(sc3ncn(CC(=O)N=Nc4c(O)[nH]c5ccccc45)c(=O)c23)C1 (stereo not given),i,0.5,9.2,i,104.6*,0.3,113.0*
COCCCNC(=O)c1cccn2c(=O)c3cc4ccccc4cc3nc12,i,7.2,/,i,97.6*,2.7,58.3
SMILES,ANO1 block,CHOP UPR activ,Lipid droplet,ANO1 activ,CHOP inh,XBP1 UPR activ,CHOP inh conf
Cc1ccc(N2C(=O)N(CC(=O)Nc3ccc(F)c(F)c3)C(=O)C2C)cc1 (stereo not given),i,2.6,/,i,/,-2.6,/
CCOc1ccc(OCC)c(NC(=O)CSCC(=O)O)c1,i,-0.7,/,i,-29.8,-0.6,/
CC[C@H]1C(=O)[C@@H](Cc2ccccc2)[C@@H]2CCN3C(=O)CCC[C@H]1[C@H]23,/,/,/,i,/,/,/
Cc1[nH]nc2c1C(c1ccc(Cl)cc1)C(C#N)=C(N)O2 (stereo not given),i,-0.7,/,i,6.4,-5.1,/
COc1ccc(-c2cnc(OC(C)(C)C)nc2OC(C)(C)C)cc1OC,i,-0.8,-12.9,i,105.8*,3.2,88.7*
CCCCCCn1c(=O)c(C(=O)N/N=C/c2cccc(F)c2)c(O)c2ccccc21,i,14.4,-1.8,i,105.1*,8.1,99.7*
CCOC(=O)C(=CNc1cc(C)nn1-c1ccc(Cl)cc1)C(=O)OCC,i,3.8,5.7,i,103.9*,-1.9,14.0
COc1ccc(-c2csc(Nc3ccc(C)cn3)n2)cc1OC,i,1.2,1.6,i,-2.0,-0.1,/
CCN=C1NN=C(c2cc(C)n(Cc3ccco3)c2C)CS1,i,-7.9,-26.5,i,96.8*,-5.3,98.5*
CC(C)(C)c1ccc(OCCNC(=S)Nc2ccccc2)cc1,i,0.0,19.7,i,104.1*,1.6,72.5*
O=C(N/N=C/c1ccc(F)cc1)c1c(O)c2ccccc2[nH]c1=O,i,3.2,-2.1,i,100.6*,7.9,72.4*
O=C(O)c1ccc(/C=N\Nc2ccc(S(=O)(=O)N3CCOCC3)cc2[N+](=O)[O-])cc1,i,1.1,0.5,i,7.8,0.9,/
O=[N+]([O-])/C=C/c1cn(Cc2ccc(Cl)cc2)c2ccccc12,i,6.8,-6.2,i,100.5*,0.6,-24.6
O=C(Oc1ccc(O)cc1)C12CC3CC(CC(C3)C1)C2,i,-1.5,2.2,i,105.8*,1.2,115.9*
CCc1nnc(NS(=O)(=O)c2ccc(NC(=S)NC(=O)/C=C/c3ccc(C(C)C)cc3)cc2)s1,100*,7.4,/,i,104.7*,-1.2,117.7*
CC(C)Cc1nnc(NC(=O)CN2C(=O)NC3(CC(C)CC(C)(C)C3)C2=O)s1 (stereo not given),i,0.5,/,i,/,-2.8,/
